The values that follow come from ChEMBL document CHEMBL3407339, “A novel series of thiazolyl-pyrazoline derivatives: synthesis and evaluation of antifungal activity, cytotoxicity and genotoxicity” (Eur J Med Chem, 2015).

Assay [1] in a line: Cytotoxicity against mouse NIH/3T3 cells after 24 hrs by XTT assay. Type of assay: cell-based. Conditions: NIH3T3, 24 h. In short, it runs like this:
(§1)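 A549 cells in RPMI and NIH/3T3 cells in DMEM, each with fetal calf serum, antibiotics and 7.5% NaHCO₃, at 37 °C, 5% CO₂. Seeded at 20,000 cells/well, 24 h, then compounds added in medium at 500–3.9 doses (final DMSO <0.1%) for 24 h. XTT read after 3 h at 480 nm (ref 680 nm). IC₅₀ by non-linear regression; triplicates; cisplatin control.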
On the technique in general: Formazan colour is commonly taken as a measure of viable cells.

For another assay, the system named is Aspergillus flavus. As to the kind of experiment: Antifungal activity against Aspergillus flavus NRRL 980 after 72 hrs by broth microdilution assay. The format is functional. As to conditions: NRRL 980, 72 h. In short, it runs like this:
(§2)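 Compounds dissolved in DMSO, diluted in sterile distilled water from 4 to 0.0039 mg/mL. Molds grown on PDA at 25 °C for 5 days, suspended in double-strength PDB at 10⁵ spores/mL. Incubated at 25 °C for 72 h; mycelial growth read under stereo microscope. MIC = lowest concentration inhibiting visible growth. Ketoconazole reference.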
On the technique in general: In broth dilution the organism is exposed to a series of concentrations in liquid medium.

A further assay relates to [Candida] zeylanoides. Kind of assay: Antifungal activity against Candida zeylanoides NRLL Y 1774 after 48 hrs by broth microdilution assay. The format is functional. Conditions: Dujonia zeylanoides, NRLL Y 1774, 48 h. In short, it runs like this:
(§3)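 Broth microdilution of DMSO stocks serially diluted in sterile water (4 to 0.0039 mg/mL). Yeasts grown on SDA at 37 °C for 24 h, suspended in double-strength PDB at 10⁵ spores/mL. Incubated at 37 °C for 48 h, then sprayed with 0.5% aqueous TTC. MIC = lowest concentration inhibiting visible growth. Ketoconazole reference.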

The test system of the next assay is A549. As to the kind of experiment: Antiproliferative activity against human A549 cells after 24 hrs by XTT assay. The format is functional, cell-based. As to conditions: A549, 24 h. In short, it runs like this: as §1
Another assay relates to Candida tropicalis. As to the kind of experiment: Antifungal activity against Candida tropicalis NRLL Y 12968 after 48 hrs by broth microdilution assay. The format is functional. As to conditions: NRLL Y 12968, 48 h. In short, it runs like this: as §3
Another assay deals with Fusarium solani. Kind of assay: Antifungal activity against Fusarium solani NRRL 13414 after 72 hrs by broth microdilution assay. The format is functional. As to conditions: NRRL 13414, 72 h. In short, it runs like this: as §2
The subject of a further assay is Aspergillus niger. Kind of assay: Antifungal activity against Aspergillus niger ATCC 1094 after 72 hrs by broth microdilution assay. Type of assay: functional. As to conditions: ATCC 1094, 72 h. In short, it runs like this: as §2
The next assay has as its system Nakaseomyces glabratus. As to the kind of experiment: Antifungal activity against Candida glabrata clinical isolate after 48 hrs by broth microdilution assay. Type of assay: functional. In short, it runs like this:
as §3

The next assay relates to Pichia kudriavzevii. As to the kind of experiment: Antifungal activity against Candida krusei NRLL Y 7179 after 48 hrs by broth microdilution assay. Type of assay: functional. Conditions: NRLL Y 7179, 48 h. In short, it runs like this:
as §3

A further assay concerns Aspergillus parasiticus. As to the kind of experiment: Antifungal activity against Aspergillus parasiticus NRRL 465 after 72 hrs by broth microdilution assay. The format is functional. As to conditions: NRRL 465, 72 h. In short, it runs like this: as §2
Another assay has as its system Candida parapsilosis. As to the kind of experiment: Antifungal activity against Candida parapsilosis NRLL Y 12696 after 48 hrs by broth microdilution assay. The format is functional. Conditions: Lodderomyces parapsilosis, NRLL Y 12696, 48 h. In short, it runs like this:
as §3

The subject of another assay is Candida albicans. Kind of assay: Antifungal activity against Candida albicans ATCC 90028 after 48 hrs by broth microdilution assay. The format is functional. Conditions: ATCC 90028, 48 h. In short, it runs like this: as §3

Converted amounts (≈) assume the structure as drawn.

For orientation: IC50 means the concentration at which inhibition is half-maximal. The MIC is the least concentration at which growth counts as inhibited. On to `Cc1ccc(C2=NN(c3nc(-c4ccc(Cl)cc4)cs3)C(c3ccc(F)cc3)C2)s1` (centres undefined), for which the IC50 (in assay [1]; in the assay on A549) was greater than 500 µg/mL in each case. Moreover, the MIC was 250 µg/mL (≈ 551 µM) against Aspergillus flavus; 250 µg/mL (≈ 551 µM) in [Candida] zeylanoides; 250 µg/mL (≈ 551 µM) with Candida tropicalis; 250 µg/mL (≈ 551 µM) in the assay with Fusarium solani; 250 µg/mL (≈ 551 µM) with Aspergillus niger; 125 µg/mL (≈ 275 µM) against Nakaseomyces glabratus. Also, the minimal inhibitory concentration (MIC) against Pichia kudriavzevii, against Aspergillus parasiticus, against Candida parapsilosis and against Candida albicans was 250 µg/mL (≈ 551 µM) each time.
For `Cc1ccc(C2=NN(c3nc(-c4ccc(Br)cc4)cs3)C(c3ccc(F)cc3)C2)s1` (centres undefined), the IC50 (in assay [1]; in the assay on A549) was greater than 500 µg/mL in each case. Also, the MIC turned out to be 250 µg/mL (≈ 502 µM) in the assay on Aspergillus flavus; 250 µg/mL (≈ 502 µM) in assay [Candida] zeylanoides; 250 µg/mL (≈ 502 µM) with Candida tropicalis; 250 µg/mL (≈ 502 µM) against Fusarium solani; 250 µg/mL (≈ 502 µM) against Aspergillus niger; 125 µg/mL (≈ 251 µM) with Nakaseomyces glabratus. The MIC against Pichia kudriavzevii, in the assay on Aspergillus parasiticus, with Candida parapsilosis and with Candida albicans was 250 µg/mL (≈ 502 µM) throughout.
Turning to `Cc1ccc(C2=NN(c3nc(-c4ccc([N+](=O)[O-])cc4)cs3)C(c3ccc(F)cc3)C2)s1` (centres undefined), the values for the half-maximal inhibitory concentration (IC50) (in [1]; with A549) were 15.6 µg/mL (≈ 33.6 µM) and 16.7 µg/mL (≈ 35.9 µM), respectively. The minimal inhibitory concentration (MIC) in the assay with Aspergillus flavus was 250 µg/mL (≈ 538 µM); in assay [Candida] zeylanoides it was 250 µg/mL (≈ 538 µM); in the assay with Candida tropicalis, 250 µg/mL (≈ 538 µM); against Fusarium solani, 250 µg/mL (≈ 538 µM); against Aspergillus niger, 250 µg/mL (≈ 538 µM); with Nakaseomyces glabratus, 125 µg/mL (≈ 269 µM). Also, the minimal inhibitory concentration (MIC) in the assay with Pichia kudriavzevii, in the assay on Aspergillus parasiticus, against Candida parapsilosis and in the assay with Candida albicans was 250 µg/mL (≈ 538 µM) throughout.
`Cc1ccc(-c2csc(N3N=C(c4ccc(C)s4)CC3c3ccc(F)cc3)n2)cc1` (centres undefined): the half-inhibitory concentration (IC50) (in assay [1]; in the assay with A549) was greater than 500 µg/mL in each case. In addition, the MIC stood at 250 µg/mL (≈ 577 µM) against Aspergillus flavus; 500 µg/mL (≈ 1150 µM) in assay [Candida] zeylanoides; 500 µg/mL (≈ 1150 µM) in the assay on Candida tropicalis; 250 µg/mL (≈ 577 µM) with Fusarium solani; 250 µg/mL (≈ 577 µM) against Aspergillus niger; 250 µg/mL (≈ 577 µM) in the assay with Nakaseomyces glabratus. The minimal inhibitory concentration (MIC) was determined as 500 µg/mL (≈ 1150 µM) in the assay with Pichia kudriavzevii, 250 µg/mL (≈ 577 µM) in the assay with Aspergillus parasiticus, 500 µg/mL (≈ 1150 µM) against Candida parapsilosis and 500 µg/mL (≈ 1150 µM) in the assay on Candida albicans.
`COc1ccc(-c2csc(N3N=C(c4ccc(C)s4)CC3c3ccc(F)cc3)n2)cc1` (centres undefined): the IC50 was 146 µg/mL (≈ 326 µM) in assay [1] and 184 µg/mL (≈ 408 µM) with A549. In addition, the MIC came to 250 µg/mL (≈ 556 µM) in the assay with Aspergillus flavus; 500 µg/mL (≈ 1110 µM) in assay [Candida] zeylanoides; 500 µg/mL (≈ 1110 µM) against Candida tropicalis; 250 µg/mL (≈ 556 µM) in the assay with Fusarium solani; 250 µg/mL (≈ 556 µM) against Aspergillus niger; 250 µg/mL (≈ 556 µM) with Nakaseomyces glabratus. Moreover, the MIC against Pichia kudriavzevii was 500 µg/mL (≈ 1110 µM); against Aspergillus parasiticus, 250 µg/mL (≈ 556 µM); against Candida parapsilosis it was 500 µg/mL (≈ 1110 µM); against Candida albicans, 500 µg/mL (≈ 1110 µM).
Take `Cc1ccc(C2=NN(c3nc(-c4ccc5c(c4)OCO5)cs3)C(c3ccc(F)cc3)C2)s1` (centres undefined): the results for the half-inhibitory concentration (IC50) (in assay [1]; in the assay with A549) were 125 µg/mL (≈ 270 µM) and 173 µg/mL (≈ 374 µM), respectively. Also, the MIC (against Aspergillus flavus; in [Candida] zeylanoides; against Candida tropicalis; in the assay on Fusarium solani; in the assay on Aspergillus niger; with Nakaseomyces glabratus) was 250 µg/mL (≈ 539 µM) each time. Moreover, the minimal inhibitory concentration (MIC) in the assay with Pichia kudriavzevii, in the assay with Aspergillus parasiticus, against Candida parapsilosis and against Candida albicans was 250 µg/mL (≈ 539 µM) in each case.
Turning to `Cc1ccc(C2=NN(c3nc(-c4ccc(C(F)(F)F)cc4)cs3)C(c3ccc(F)cc3)C2)s1` (centres undefined), the 50% inhibitory concentration (IC50) (in [1]; in the assay with A549) was greater than 500 µg/mL each time. For the same compound, the MIC (with Aspergillus flavus; in assay [Candida] zeylanoides; in the assay on Candida tropicalis; in the assay on Fusarium solani; in the assay on Aspergillus niger; with Nakaseomyces glabratus) was 250 µg/mL (≈ 513 µM) each time. In addition, the minimum inhibitory concentration (MIC) against Pichia kudriavzevii, in the assay with Aspergillus parasiticus, in the assay with Candida parapsilosis and against Candida albicans was 250 µg/mL (≈ 513 µM) in each case.
Take `CC(=O)N1CCN(c2ccc(OCC3COC(Cn4ccnc4)(c4ccc(Cl)cc4Cl)O3)cc2)CC1` (centres undefined) [KETOCONAZOLE]: the minimum inhibitory concentration (MIC) stood at 15.6 µg/mL (≈ 29.4 µM) in the assay with Aspergillus flavus; 250 µg/mL (≈ 470 µM) in assay [Candida] zeylanoides; 125 µg/mL (≈ 235 µM) against Candida tropicalis; 62.5 µg/mL (≈ 118 µM) in the assay with Fusarium solani; 31.2 µg/mL (≈ 58.8 µM) against Aspergillus niger; 62.5 µg/mL (≈ 118 µM) in the assay on Nakaseomyces glabratus. Further, the MIC is 125 µg/mL (≈ 235 µM) against Pichia kudriavzevii, 7.81 µg/mL (≈ 14.7 µM) in the assay with Aspergillus parasiticus, 15.6 µg/mL (≈ 29.4 µM) in the assay with Candida parapsilosis and 62.5 µg/mL (≈ 118 µM) against Candida albicans.
